Assay results published in ChEMBL document CHEMBL4152256, “Structure-activity relationship of new antimalarial 1-aryl-3-susbtituted propanol derivatives: Synthesis, preliminary toxicity profiling, parasite life cycle stage studies, target exploration, and targeted delivery” (Eur J Med Chem, 2018).
pIC50: −log10 of the molar value.

What was measured:
Plasmodium falciparum [1] = assay: Antiplasmodial activity against multidrug-resistant Plasmodium falciparum FCR-3 by [3H]-hypoxanthine incorporation assay; assay type: functional, organism-based, FCR-3/Gambia; details: Plasmodium falciparum, FCR-3/Gambia
In short: (§1)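 Blood-stage P. falciparum 3D7 and FCR-3 were tested by a modified [3H]-hypoxanthine incorporation assay. Chloroquine was the reference in all runs.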

Plasmodium falciparum [2] = assay: Antiplasmodial activity against chloroquine-sensitive Plasmodium falciparum 3D7 by [3H]-hypoxanthine incorporation assay; assay type: functional, organism-based; details: Plasmodium falciparum, 3D7; in short: as §1
[3] = Cytotoxicity against human HepG2A16 cells by MTT assay; assay type: cell-based; details: HepG2A16 cells
In short: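 MTT viability assay on HepG2-A16 cells, giving CC50 values.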

[4] = Selectivity index, ratio of CC50 for human HepG2A16 cells by MTT assay to IC50 for multidrug-resistant Plasmodium falciparum FCR-3; assay type: toxicity; details: HepG2A16 cells, read-out: Ratio CC50/IC50
In short: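 HepG2-A16 human hepatoma cells were tested by MTT viability assay to give CC50. Blood-stage activity was measured against the multidrug-resistant P. falciparum FCR-3 strain by [3H]-hypoxanthine incorporation to give IC50. SI = CC50 HepG2 / FCR-3 IC50.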

[5] = Genotoxicity in Salmonella typhimurium TA1535 harboring pSK1002 assessed as survival at 0.125 mg/ml in absence of Sprague-Dawley rat liver S9 fraction after by SOS/umu assay relative to control; assay type: toxicity, organism-based; details: salmonella enterica subsp. enterica serovar typhimurium, read-out: Survival
[6] = Genotoxicity in Salmonella typhimurium TA1535 harboring pSK1002 assessed as umu gene induction at 0.125 mg/ml in absence of Sprague-Dawley rat liver S9 fraction after by SOS/umu assay relative to control; assay type: toxicity, organism-based; details: salmonella enterica subsp. enterica serovar typhimurium, read-out: FC
[7] = Genotoxicity in Salmonella typhimurium TA1535 harboring pSK1002 assessed as survival at 0.125 mg/ml in presence of Sprague-Dawley rat liver S9 fraction after by SOS/umu assay relative to control; assay type: toxicity, organism-based; details: salmonella enterica subsp. enterica serovar typhimurium, read-out: Survival
[8] = Genotoxicity in Salmonella typhimurium TA1535 harboring pSK1002 assessed as umu gene induction at 0.125 mg/ml in presence of Sprague-Dawley rat liver S9 fraction after by SOS/umu assay relative to control; assay type: toxicity, organism-based; details: salmonella enterica subsp. enterica serovar typhimurium, read-out: FC
[9] = Genotoxicity in Salmonella typhimurium TA1535 harboring pSK1002 assessed as survival at 0.063 mg/ml in absence of Sprague-Dawley rat liver S9 fraction after by SOS/umu assay relative to control; assay type: toxicity, organism-based; details: salmonella enterica subsp. enterica serovar typhimurium, read-out: Survival
[10] = Genotoxicity in Salmonella typhimurium TA1535 harboring pSK1002 assessed as umu gene induction at 0.063 mg/ml in absence of Sprague-Dawley rat liver S9 fraction after by SOS/umu assay relative to control; assay type: toxicity, organism-based; details: salmonella enterica subsp. enterica serovar typhimurium, read-out: FC
[11] = Genotoxicity in Salmonella typhimurium TA1535 harboring pSK1002 assessed as survival at 0.063 mg/ml in presence of Sprague-Dawley rat liver S9 fraction after by SOS/umu assay relative to control; assay type: toxicity, organism-based; details: salmonella enterica subsp. enterica serovar typhimurium, read-out: Survival
[12] = Genotoxicity in Salmonella typhimurium TA1535 harboring pSK1002 assessed as umu gene induction at 0.063 mg/ml in presence of Sprague-Dawley rat liver S9 fraction after by SOS/umu assay relative to control; assay type: toxicity, organism-based; details: salmonella enterica subsp. enterica serovar typhimurium, read-out: FC
[13] = Genotoxicity in Salmonella typhimurium TA1535 harboring pSK1002 assessed as survival at 0.031 mg/ml in absence of Sprague-Dawley rat liver S9 fraction after by SOS/umu assay relative to control; assay type: toxicity, organism-based; details: salmonella enterica subsp. enterica serovar typhimurium, read-out: Survival
[14] = Genotoxicity in Salmonella typhimurium TA1535 harboring pSK1002 assessed as umu gene induction at 0.031 mg/ml in absence of Sprague-Dawley rat liver S9 fraction after by SOS/umu assay relative to control; assay type: toxicity, organism-based; details: salmonella enterica subsp. enterica serovar typhimurium, read-out: FC
[15] = Genotoxicity in Salmonella typhimurium TA1535 harboring pSK1002 assessed as survival at 0.031 mg/ml in presence of Sprague-Dawley rat liver S9 fraction after by SOS/umu assay relative to control; assay type: toxicity, organism-based; details: salmonella enterica subsp. enterica serovar typhimurium, read-out: Survival
[16] = Genotoxicity in Salmonella typhimurium TA1535 harboring pSK1002 assessed as umu gene induction at 0.031 mg/ml in presence of Sprague-Dawley rat liver S9 fraction after by SOS/umu assay relative to control; assay type: toxicity, organism-based; details: salmonella enterica subsp. enterica serovar typhimurium, read-out: FC
[17] = Genotoxicity in Salmonella typhimurium TA1535 harboring pSK1002 assessed as survival at 0.016 mg/ml in absence of Sprague-Dawley rat liver S9 fraction after by SOS/umu assay relative to control; assay type: toxicity, organism-based; details: salmonella enterica subsp. enterica serovar typhimurium, read-out: Survival
[18] = Genotoxicity in Salmonella typhimurium TA1535 harboring pSK1002 assessed as umu gene induction at 0.016 mg/ml in absence of Sprague-Dawley rat liver S9 fraction after by SOS/umu assay relative to control; assay type: toxicity, organism-based; details: salmonella enterica subsp. enterica serovar typhimurium, read-out: FC
[19] = Genotoxicity in Salmonella typhimurium TA1535 harboring pSK1002 assessed as survival at 0.016 mg/ml in presence of Sprague-Dawley rat liver S9 fraction after by SOS/umu assay relative to control; assay type: toxicity, organism-based; details: salmonella enterica subsp. enterica serovar typhimurium, read-out: Survival
[20] = Genotoxicity in Salmonella typhimurium TA1535 harboring pSK1002 assessed as umu gene induction at 0.016 mg/ml in presence of Sprague-Dawley rat liver S9 fraction after by SOS/umu assay relative to control; assay type: toxicity, organism-based; details: salmonella enterica subsp. enterica serovar typhimurium, read-out: FC
[21] = Genotoxicity in Salmonella typhimurium TA1535 harboring pSK1002 assessed as survival at 0.008 mg/ml in absence of Sprague-Dawley rat liver S9 fraction after by SOS/umu assay relative to control; assay type: toxicity, organism-based; details: salmonella enterica subsp. enterica serovar typhimurium, read-out: Survival
[22] = Genotoxicity in Salmonella typhimurium TA1535 harboring pSK1002 assessed as umu gene induction at 0.008 mg/ml in absence of Sprague-Dawley rat liver S9 fraction after by SOS/umu assay relative to control; assay type: toxicity, organism-based; details: salmonella enterica subsp. enterica serovar typhimurium, read-out: FC
[23] = Genotoxicity in Salmonella typhimurium TA1535 harboring pSK1002 assessed as survival at 0.008 mg/ml in presence of Sprague-Dawley rat liver S9 fraction after by SOS/umu assay relative to control; assay type: toxicity, organism-based; details: salmonella enterica subsp. enterica serovar typhimurium, read-out: Survival
[24] = Genotoxicity in Salmonella typhimurium TA1535 harboring pSK1002 assessed as umu gene induction at 0.008 mg/ml in presence of Sprague-Dawley rat liver S9 fraction after by SOS/umu assay relative to control; assay type: toxicity, organism-based; details: salmonella enterica subsp. enterica serovar typhimurium, read-out: FC
[25] = Genotoxicity in Salmonella typhimurium TA1535 harboring pSK1002 assessed as survival at 0.004 mg/ml in absence of Sprague-Dawley rat liver S9 fraction after by SOS/umu assay relative to control; assay type: toxicity, organism-based; details: salmonella enterica subsp. enterica serovar typhimurium, read-out: Survival
[26] = Genotoxicity in Salmonella typhimurium TA1535 harboring pSK1002 assessed as umu gene induction at 0.004 mg/ml in absence of Sprague-Dawley rat liver S9 fraction after by SOS/umu assay relative to control; assay type: toxicity, organism-based; details: salmonella enterica subsp. enterica serovar typhimurium, read-out: FC
[27] = Genotoxicity in Salmonella typhimurium TA1535 harboring pSK1002 assessed as survival at 0.004 mg/ml in presence of Sprague-Dawley rat liver S9 fraction after by SOS/umu assay relative to control; assay type: toxicity, organism-based; details: salmonella enterica subsp. enterica serovar typhimurium, read-out: Survival
[28] = Genotoxicity in Salmonella typhimurium TA1535 harboring pSK1002 assessed as umu gene induction at 0.004 mg/ml in presence of Sprague-Dawley rat liver S9 fraction after by SOS/umu assay relative to control; assay type: toxicity, organism-based; details: salmonella enterica subsp. enterica serovar typhimurium, read-out: FC
[29] = Genotoxicity in Salmonella typhimurium TA1535 harboring pSK1002 assessed as survival at 0.002 mg/ml in absence of Sprague-Dawley rat liver S9 fraction after by SOS/umu assay relative to control; assay type: toxicity, organism-based; details: salmonella enterica subsp. enterica serovar typhimurium, read-out: Survival
[30] = Genotoxicity in Salmonella typhimurium TA1535 harboring pSK1002 assessed as umu gene induction at 0.002 mg/ml in absence of Sprague-Dawley rat liver S9 fraction after by SOS/umu assay relative to control; assay type: toxicity, organism-based; details: salmonella enterica subsp. enterica serovar typhimurium, read-out: FC
[31] = Genotoxicity in Salmonella typhimurium TA1535 harboring pSK1002 assessed as survival at 0.002 mg/ml in presence of Sprague-Dawley rat liver S9 fraction after by SOS/umu assay relative to control; assay type: toxicity, organism-based; details: salmonella enterica subsp. enterica serovar typhimurium, read-out: Survival
[32] = Genotoxicity in Salmonella typhimurium TA1535 harboring pSK1002 assessed as umu gene induction at 0.002 mg/ml in presence of Sprague-Dawley rat liver S9 fraction after by SOS/umu assay relative to control; assay type: toxicity, organism-based; details: salmonella enterica subsp. enterica serovar typhimurium, read-out: FC
[33] = Genotoxicity in Salmonella typhimurium TA1535 harboring pSK1002 assessed as survival at 0.001 mg/ml in absence of Sprague-Dawley rat liver S9 fraction after by SOS/umu assay relative to control; assay type: toxicity, organism-based; details: salmonella enterica subsp. enterica serovar typhimurium, read-out: Survival
[34] = Genotoxicity in Salmonella typhimurium TA1535 harboring pSK1002 assessed as umu gene induction at 0.001 mg/ml in absence of Sprague-Dawley rat liver S9 fraction after by SOS/umu assay relative to control; assay type: toxicity, organism-based; details: salmonella enterica subsp. enterica serovar typhimurium, read-out: FC
[35] = Genotoxicity in Salmonella typhimurium TA1535 harboring pSK1002 assessed as survival at 0.001 mg/ml in presence of Sprague-Dawley rat liver S9 fraction after by SOS/umu assay relative to control; assay type: toxicity, organism-based; details: salmonella enterica subsp. enterica serovar typhimurium, read-out: Survival
[36] = Genotoxicity in Salmonella typhimurium TA1535 harboring pSK1002 assessed as umu gene induction at 0.001 mg/ml in presence of Sprague-Dawley rat liver S9 fraction after by SOS/umu assay relative to control; assay type: toxicity, organism-based; details: salmonella enterica subsp. enterica serovar typhimurium, read-out: FC
[37] = Solubility of the compound in DSPC:cholesterol:DSPE-PEG2000-Mal:DOPE-Rho lipid mixture at 250 uM; assay type: physicochemical
In short: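 Compound added at 250 µM drug to the initial liposome lipid mixture (10 mM total lipid); precipitation and UV-visible absorbance above 300 nm assessed after encapsulation, removal of unencapsulated material and extraction with 1% w/v SDS in RPMI-A.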

## O=[N+]([O-])c1ccc(N2CCN(CCC(O)c3ccc(F)c4ccccc34)CC2)cc1 (stereo unspecified)
Plasmodium falciparum [1]
  pIC50: 5.77
Plasmodium falciparum [2]
  pIC50: 5.32
[3]
  CC50: 12.5 µM
[4]
  selectivity ratio: 7
[5]
  viability at 0.125 mg/ml: 145%
[6]
  fold induction at 0.125 mg/ml: 0.6
[7]
  viability at 0.125 mg/ml: 128%
[8]
  fold induction at 0.125 mg/ml: 0.5
[9]
  viability at 0.063 mg/ml: 124%
[10]
  fold induction at 0.063 mg/ml: 0.7
[11]
  viability at 0.063 mg/ml: 118%
[12]
  fold induction at 0.063 mg/ml: 0.5
[13]
  viability at 0.031 mg/ml: 105%
[14]
  fold induction at 0.031 mg/ml: 0.8
[15]
  viability at 0.031 mg/ml: 122%
[16]
  fold induction at 0.031 mg/ml: 0.5
[17]
  viability at 0.016 mg/ml: 83.8%
[18]
  fold induction at 0.016 mg/ml: 1.1
[19]
  viability at 0.016 mg/ml: 117%
[20]
  fold induction at 0.016 mg/ml: 0.5
[21]
  viability at 0.008 mg/ml: 84.2%
[22]
  fold induction at 0.008 mg/ml: 1.3
[23]
  viability at 0.008 mg/ml: 118%
[24]
  fold induction at 0.008 mg/ml: 0.6
[25]
  viability at 0.004 mg/ml: 84.9%
[26]
  fold induction at 0.004 mg/ml: 1.2
[27]
  viability at 0.004 mg/ml: 109%
[28]
  fold induction at 0.004 mg/ml: 0.9
[29]
  viability at 0.002 mg/ml: 87%
[30]
  fold induction at 0.002 mg/ml: 0.8
[31]
  viability at 0.002 mg/ml: 107%
[32]
  fold induction at 0.002 mg/ml: 0.9
[33]
  viability at 0.001 mg/ml: 88%
[34]
  fold induction at 0.001 mg/ml: 0.5
[35]
  viability at 0.001 mg/ml: 110%
[36]
  fold induction at 0.001 mg/ml: 0.8

## OC(CCN1CCN(C(c2ccccc2)c2ccccc2)CC1)c1ccc2c(c1)OCO2 (stereo unspecified)
Plasmodium falciparum [1]
  pIC50: 5.84
Plasmodium falciparum [2]
  pIC50: 5.78
[3]
  CC50: 36.1 µM
[4]
  selectivity ratio: 25
[37]
  solubility: Insoluble
